Data reported in article PMC6541004 (Antiviral research, 2018).
Like-named read-outs stand apart in the source and are kept apart here.

Legend:
[1] = biological target: DENV2 NS2B-NS3pro (Dengue virus type 2, UniProt P14340); experiment: In vitro protease assay; assay type: biochemical
[2] = system: BHK-21 cells; experiment: Cell-based cytotoxicity assay; design: species or system Baby Hamster
[3] = system: actin; settings: read-out: IC50 of inhibition of actin polymerization; ref Dhar et al., 2015; cited from earlier work
[4] = system: DENV2 replicon; experiment: microbe, parasite or virus in culture; assay type: cell-based; settings: Dengue virus, DENV2, BHK-21, 24 h, read-out: EC50 (replicon)
[5] = Cell-based cytotoxicity assay; design: species or system Baby Hamster; settings: hamster
[6] = system: oleic acid-induced LD in DENV2 infected BHK-21 cells; experiment: Oil Red O staining of lipid droplets; assay type: cell-based; settings: 0.1 mM oleic acid-BSA, 5 μM, 24 h, absorbance at 405 nm
Procedure, shortened: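 BHK-21 cells in MEM with 10% FBS were infected with DENV2 at MOI 1 for 1 h. They were then incubated for 24 h in MEM with 0.1 mM oleic acid-BSA plus test compound (5 μM in imaged wells), with 1% DMSO as negative control. Cells were PBS-washed, fixed in 4% paraformaldehyde for 10 min, and stained with ORO and DAPI. Dye was extracted in 100% isopropanol and read at A405. Duplicates were averaged.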

[7] = system: DENV2; experiment: Plaque assay of DENV2 infectivity; assay type: cell-based; settings: Dengue virus, DENV2, read-out: EC50 (PFU)
[8] = read-out: IC50 (protease activity), mean ± SD of two replicates, 25 nM DENV2 protease, 25 μM substrate Bz-Nle-Lys-Arg-Arg-AMC, 30 min, inhibitor concentrations 1.56-200 μM

Sequence of DENV2 NS2B-NS3pro (P14340 1476-1653): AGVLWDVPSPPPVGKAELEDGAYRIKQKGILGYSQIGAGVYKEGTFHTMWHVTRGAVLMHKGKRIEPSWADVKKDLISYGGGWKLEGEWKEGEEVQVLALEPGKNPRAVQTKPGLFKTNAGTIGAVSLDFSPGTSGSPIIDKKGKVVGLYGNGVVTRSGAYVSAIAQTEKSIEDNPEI
Sequence of DENV2 NS2B-NS3pro (P14340 1398-1437): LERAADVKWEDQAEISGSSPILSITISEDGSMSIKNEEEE

Question: For `COc1cc(/C=C2\CC/C(=C\c3ccc(O)c(OC)c3)C2=O)ccc1O` [CC4], which IC50 [1, 8] is on record?
Answer: 43.9 ± 10.1 µM

Question: What does the source list for `COc1cc(C=C2CCCC(=Cc3ccc(O)c(OC)c3)C2=O)ccc1O` [CC5]?
Answer: CC50 [2]: 25.5 ± 2.64 µM; IC50 [1, 8]: 61 ± 8.7 µM

Question: Which IC50 [3] does the source give for `COc1cc(C=CC(=O)CC(=O)C=Cc2ccc(O)c(OC)c2)ccc1O` [CC1, 1,7-bis(4-hydroxy-3-methoxyphenyl)-1,6-heptadiene-3,5-dione, reference compound] here?
Answer: 16 µM

Question: And the EC50 [4]?
Answer: 13.9 ± 2.08 µM

Question: And the CC50 at 24 h ([5]; BHK-21 cells)?
Answer: 49 ± 8.24 µM

Question: What about the “oleic acid-induced lipid droplets (LD), Oil Red O” value [6] of the same molecule?
Answer: affected LD levels

Question: And the EC50 [7]?
Answer: 14 ± 4.62 µM

Question: And the IC50 [1]?
Answer: 66 ± 13.1 µM

Question: Which EC50 [4] does the source give for `O=C(/C=C/c1ccc(O)cc1)CC(=O)/C=C/c1ccc(O)cc1` [CC2, Bisdemethoxycurcumin] here?
Answer: 26.4 ± 3.67 µM

Question: And the CC50 at 24 h [5]?
Answer: 43.4 ± 5.19 µM

Question: What about the EC50 [7] of the same molecule?
Answer: 6.49 ± 0.22 µM

Question: And the IC50 [1]?
Answer: 36.2 ± 9.67 µM
